Data set [1] concerns the target C-C chemokine receptor type 2 (Homo sapiens) (UniProt P41597). Briefly: Antagonist activity at CCR2 in human THP1 cells assessed as inhibition of CCL2-induced chemotaxis after 2 hrs by microtiter format trans-well migration assay. The class given is functional, cell-based. Particulars: THP-1. The essentials:
(§1)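 Microtiter trans-well migration assay in Gey's balanced salt solution with 1 mg/mL endotoxin-free BSA, no fetal calf serum. Migration ran 2 h at 37 °C. Compounds dissolved in DMSO and added to both top and bottom compartments, final DMSO 1%.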

Data set [2] can be described thus: Antagonist activity at Interleukin-8 receptor in human PMNC assessed as inhibition of CXCL8-induced chemotaxis after 2 hrs by microtiter format trans-well migration assay. Format: functional. The settings on record: read-out: ED50 (the source's name). Put shortly:
as §1

In data set [3] the target is T1, C5a anaphylatoxin chemotactic receptor 1 (Homo sapiens) (UniProt P21730).
T1 sequence (whole entry): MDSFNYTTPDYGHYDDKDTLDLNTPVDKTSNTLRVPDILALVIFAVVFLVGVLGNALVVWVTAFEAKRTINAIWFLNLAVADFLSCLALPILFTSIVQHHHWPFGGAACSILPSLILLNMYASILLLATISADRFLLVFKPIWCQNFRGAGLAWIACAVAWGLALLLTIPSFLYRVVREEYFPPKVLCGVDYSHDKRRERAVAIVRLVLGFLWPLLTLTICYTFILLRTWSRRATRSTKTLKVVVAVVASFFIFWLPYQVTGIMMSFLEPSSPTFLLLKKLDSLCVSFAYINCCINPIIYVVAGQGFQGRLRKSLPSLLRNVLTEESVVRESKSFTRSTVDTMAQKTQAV
Briefly: Antagonist activity at C5a receptor in human PMNC assessed as inhibition of C5a-induced chemotaxis after 2 hrs by microtiter format trans-well migration assay. Format: functional. The essentials: as §1

Data set [4] addresses C-C chemokine receptor type 2 (Homo sapiens) (UniProt P41597). Briefly: Antagonist activity at CCR2 in human THP1 cells assessed as inhibition of CCL2-induced chemotaxis at 1000 nM after 2 hrs by microtiter format trans-well migration assay. The class given is functional, cell-based. The settings on record: THP-1. Put shortly:
as §1

Data set [5] shares this target. Briefly: Antagonist activity at CCR2 in human THP1 cells assessed as inhibition of CCL2-induced chemotaxis at 0.01 nM after 2 hrs by microtiter format trans-well migration assay. The class given is functional, cell-based. The settings on record: THP-1. Put shortly:
as §1

For data set [6], the target named is T2, C-C chemokine receptor type 1 (Homo sapiens) (UniProt P32246).
T2 sequence (whole entry): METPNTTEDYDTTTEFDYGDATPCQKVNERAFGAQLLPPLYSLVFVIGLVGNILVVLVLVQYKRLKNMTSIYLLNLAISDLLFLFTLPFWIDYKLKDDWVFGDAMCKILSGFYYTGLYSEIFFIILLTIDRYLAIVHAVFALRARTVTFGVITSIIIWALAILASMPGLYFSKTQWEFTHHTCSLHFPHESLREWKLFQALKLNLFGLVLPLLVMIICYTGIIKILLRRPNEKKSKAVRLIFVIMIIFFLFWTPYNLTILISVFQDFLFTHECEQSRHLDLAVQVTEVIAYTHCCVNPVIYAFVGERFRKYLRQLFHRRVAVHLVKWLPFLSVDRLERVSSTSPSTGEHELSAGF
Nature of the data set: Antagonist activity at CCR1 in human THP1 cells assessed as inhibition of CCL3-induced chemotaxis at 100 nM after 2 hrs by microtiter format trans-well migration assay. Format: functional, cell-based. Particulars: THP-1. Put shortly:
as §1

Data set [7] has as its target T2, C-C chemokine receptor type 1 (Homo sapiens). Nature of the data set: Antagonist activity at CCR1 in human THP1 cells assessed as inhibition of CCL3-induced chemotaxis at 1 nM after 2 hrs by microtiter format trans-well migration assay. Format: functional, cell-based. Particulars: THP-1. Put shortly:
as §1

For data set [8], the target named is C-C chemokine receptor type 5 (Homo sapiens) (UniProt P51681). Nature of the data set: Antagonist activity at CCR5 in human THP1 cells assessed as inhibition of CCL5-induced chemotaxis at 10 nM after 2 hrs by microtiter format trans-well migration assay. The class given is functional, cell-based. The settings on record: THP-1. The essentials: as §1
The target of data set [9] is T1, C5a anaphylatoxin chemotactic receptor 1 (Homo sapiens). Nature of the data set: Antagonist activity at C5a receptor in human PMNC assessed as inhibition of C5a-induced chemotaxis at 10 nM after 2 hrs by microtiter format trans-well migration assay. Format: functional. The essentials:
as §1

In data set [10] the target is C-X-C chemokine receptor type 4 (Homo sapiens) (UniProt P61073). Briefly: Antagonist activity at CXCR4 in human THP1 cells assessed as inhibition of CXCL12-induced chemotaxis at 0.1 nM after 2 hrs by microtiter format trans-well migration assay. Format: functional, cell-based. Particulars: THP-1. Put shortly:
as §1

For data set [11] the target is unchanged. Briefly: Antagonist activity at CXCR4 in human THP1 cells assessed as inhibition of CXCL12-induced chemotaxis at 0.01 nM after 2 hrs by microtiter format trans-well migration assay. The settings on record: THP-1. The class given is functional, cell-based. The essentials:
as §1

Data set [12] can be described thus: Antagonist activity at Interleukin-8 receptor in human PMNC assessed as inhibition of CXCL8-induced chemotaxis at 1000 nM after 2 hrs by microtiter format trans-well migration assay. The class given is functional. Put shortly:
as §1

Data set [13] deals with THP-1. Briefly: Endogenous chemoattractant activity at human THP1 cells assessed as cell migration at 1 uM after 2 hrs by microtiter format trans-well migration assay. Format: functional.
In data set [14] the test system is THP-1. Nature of the data set: Endogenous chemoattractant activity at human THP1 cells assessed as cell migration at 1 nM after 2 hrs by microtiter format trans-well migration assay. Format: functional.
Data set [15] concerns THP-1. Nature of the data set: Toxicity in human THP1 cells assessed as change in cell size at 0.1 nM by forward scatter flow cytometry relative to control. The settings on record: thp-1, 0.0001 µM. The class given is cell-based. For orientation: Flow cytometry measures light scatter and fluorescence of single cells or particles in a stream.
For data set [16], the system named is Mus musculus. Nature of the data set: Antiinflammatory activity in mouse assessed as inhibition of LPS-induced TNFalpha upregulation at 0.0075 ug, sc measured 2 hrs after LPS challenge. Format: functional. The essentials: (§2)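 Murine sublethal endotoxemia: LPS given intraperitoneally, with serum TNF-α measured 2 h after the LPS injection as the end point. Compound was given subcutaneously or orally. Vehicle was 0.6% DMSO and 1% carboxymethylcellulose (final concentrations) in sterile water. Effect is reported as % relative to control.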

Data set [17] has as its system Mus musculus. Briefly: Antiinflammatory activity in mouse assessed as inhibition of LPS-induced TNFalpha upregulation at 0.075 ug, sc measured 2 hrs after LPS challenge. The class given is functional. Put shortly: as §2
Data set [18] has as its system Mus musculus. Nature of the data set: Antiinflammatory activity in mouse assessed as inhibition of LPS-induced TNFalpha upregulation at 0.00075 mg, sc measured 2 hrs after LPS challenge. The class given is functional. The essentials: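 Murine sublethal endotoxemia: LPS given intraperitoneally, serum TNF-α measured 2 h after LPS injection. Compound vehicle 0.6% DMSO plus 1% carboxymethylcellulose (final concentrations) in sterile water.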

Data set [19] concerns Mus musculus. Briefly: Antiinflammatory activity in mouse assessed as inhibition of LPS-induced TNFalpha upregulation at 0.0075 mg, sc measured 2 hrs after LPS challenge. Format: functional. The essentials:
as §2

Data set [20] relates to Mus musculus. Briefly: Antiinflammatory activity in mouse assessed as inhibition of LPS-induced TNFalpha upregulation at 0.025 mg, sc measured 2 hrs after LPS challenge. Format: functional. The essentials: as §2
The test system of data set [21] is Mus musculus. Briefly: Antiinflammatory activity in mouse assessed as inhibition of LPS-induced TNFalpha upregulation at 0.0075 mg, po measured 2 hrs after LPS challenge. The class given is functional. Put shortly: as §2
The test system of data set [22] is Mus musculus. Nature of the data set: Antiinflammatory activity in mouse assessed as inhibition of LPS-induced TNFalpha upregulation at 0.025 mg, po measured 2 hrs after LPS challenge. The class given is functional. Put shortly:
as §2

Data set [23] is described as follows: Half life in Sprague-Dawley rat at 1 mg/kg, iv administered as single dose. Format: ADME, organism-based. Details: dose 1 mg/kg, route intravenous. The settings on record: in vivo. The essentials:
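Male Sprague-Dawley rats, three per compound, receive a single intravenous dose in 5% DMSO in 0.9% saline. Food and water are given ad libitum. Plasma is taken at 5, 15, 30, 60, 120, 180, 240 and 480 min. Drug is measured by LC/MS/MS after extraction with 0.1% formic acid in acetonitrile. The curve is back-extrapolated to time zero assuming an initial volume of 0.26 L/kg.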

Sequence of C-C chemokine receptor type 2 (Homo sapiens) (P41597 whole entry, looked up): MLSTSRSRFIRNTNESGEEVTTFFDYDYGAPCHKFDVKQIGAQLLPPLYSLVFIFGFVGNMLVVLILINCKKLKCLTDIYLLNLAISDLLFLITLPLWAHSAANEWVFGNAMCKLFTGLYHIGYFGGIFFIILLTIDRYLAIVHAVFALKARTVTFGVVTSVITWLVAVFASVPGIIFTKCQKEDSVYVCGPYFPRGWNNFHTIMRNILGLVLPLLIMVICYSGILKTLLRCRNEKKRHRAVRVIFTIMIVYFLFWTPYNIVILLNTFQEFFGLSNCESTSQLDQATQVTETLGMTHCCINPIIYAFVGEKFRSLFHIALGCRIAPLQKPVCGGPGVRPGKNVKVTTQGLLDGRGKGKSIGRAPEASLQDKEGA
Sequence of C-X-C chemokine receptor type 4 (Homo sapiens) (P61073 whole entry): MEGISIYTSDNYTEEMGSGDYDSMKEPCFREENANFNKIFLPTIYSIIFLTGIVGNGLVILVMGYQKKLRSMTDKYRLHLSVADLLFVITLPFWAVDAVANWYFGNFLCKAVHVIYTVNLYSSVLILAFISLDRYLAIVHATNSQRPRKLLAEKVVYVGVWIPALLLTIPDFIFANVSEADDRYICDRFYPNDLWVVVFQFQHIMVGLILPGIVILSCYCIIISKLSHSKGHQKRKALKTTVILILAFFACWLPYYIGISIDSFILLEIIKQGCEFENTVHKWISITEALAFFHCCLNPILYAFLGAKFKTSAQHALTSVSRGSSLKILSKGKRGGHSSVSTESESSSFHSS
Sequence of C-C chemokine receptor type 5 (Homo sapiens) (P51681 whole entry, looked up): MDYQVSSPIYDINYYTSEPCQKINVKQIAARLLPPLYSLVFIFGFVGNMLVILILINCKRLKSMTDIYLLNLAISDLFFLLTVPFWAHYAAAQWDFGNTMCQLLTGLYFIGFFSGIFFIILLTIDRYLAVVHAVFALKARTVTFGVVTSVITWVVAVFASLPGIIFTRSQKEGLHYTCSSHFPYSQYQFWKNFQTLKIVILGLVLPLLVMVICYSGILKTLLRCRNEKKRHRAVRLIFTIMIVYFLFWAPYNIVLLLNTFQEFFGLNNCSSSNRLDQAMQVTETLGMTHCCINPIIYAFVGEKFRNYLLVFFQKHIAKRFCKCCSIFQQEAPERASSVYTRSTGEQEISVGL

Take `CCCCCCCCCCC(C)(C)C(=O)N[C@H]1CCCCNC1=O`: the ED50 in data set [1] was 0.09 nM; in [3] it was more than 1000 nM. In addition, in [2], the EC50 was 0.3 nM. Also, the inhibition is 97% in data set [4]; 12% in [5]; 95% in [6]; 92.5% in [7]; 102% in data set [8]; -3% in data set [9]. Further, the inhibition turned out to be 13% in data set [10] and 15.5% in data set [11]. In data set [12], the inhibition at 1 µM turned out to be 122%. Also, the Activity in the data set on THP-1 [13] is listed as 4626%; with THP-1 [14], 4335%. For the same molecule, in the data set with THP-1 [15], the “fold change (FC)” value worked out at 1.04. In addition, the “inhibition (INH)” value with Mus musculus [16] amounted to 54%; in the data set with Mus musculus [17], 65%; in the data set with Mus musculus [18], 57%; with Mus musculus [19], 63%; in the data set with Mus musculus [20], 64%; in the data set with Mus musculus [21], 12%. For the same molecule, the “inhibition (INH)” value in the data set with Mus musculus [22] is 44%. Also, the half-life in data set [23] is 46 min.

Usually inhibition stands for the drop in the measured response relative to a control, in per cent. A word on the half-life: it is the time in which the quantity being followed falls by half. Lower therefore signals fast loss.
